b-catenin transl = alters nuclear translocation of beta-catenin in HeLa cells; immunofluorescence imaging; nuclear translocation activity, % at 5 µM; 190,000 compounds, 0.3% hits; AID 1665;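 active means nuclear translocation activity above 50% at 5 µM, with a well cell count of 50 or more; inconclusive means wells under 50 cells across six images, flagged as toxic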;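 further: per-cell ratio of nuclear to cytoplasmic median beta-catenin stain intensity; plate controls were DMSO negative control for no effect and GSK-3 inhibitor IX positive control for full effect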
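Test system: HeLa cells, endogenous beta-catenin; Compound: single 5 µM dose plus 0.02–20 µM confirmation series; Times: compound exposure 24 h at 37°C; Signal: fluorescence imaging of beta-catenin antibody stain plus DAPI; Read-out: % activation, nuclear-to-cytoplasmic median beta-catenin signal ratio per cell.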
MT stabilize HCS = microtubule stabilizers in HeLa cells | HeLa tubulin immunostaining HCS, 24 h; share of cells brighter than vehicle mean+2SD | % tubulin-high responders, % at 10 µM | 200,000 compounds, 0.83% hits | AID 2205;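 active means plate Z-score above 3 for both tubulin-high and condensed-nucleus cell shares, with cell loss under 80%, at 10 µM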;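 further: anti alpha tubulin signal scored within the nucleus-defined area of each cell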
ROMK primary = human ROMK K+ channel modulation, primary screen | B-score at 10 µM | 130,000 compounds, 2% hits | Tet-inducible ROMK, thallium flux fluorescence; actives lie on both sides | P48048;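 active means signal ratio slope over the read window, or its plate-corrected B-score, at least 3 SD from the plate mean, either direction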;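 further: B-score of the F/F0 ratio slope over 7 to 12 s after thallium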
Target sequence (P48048 whole entry, looked up): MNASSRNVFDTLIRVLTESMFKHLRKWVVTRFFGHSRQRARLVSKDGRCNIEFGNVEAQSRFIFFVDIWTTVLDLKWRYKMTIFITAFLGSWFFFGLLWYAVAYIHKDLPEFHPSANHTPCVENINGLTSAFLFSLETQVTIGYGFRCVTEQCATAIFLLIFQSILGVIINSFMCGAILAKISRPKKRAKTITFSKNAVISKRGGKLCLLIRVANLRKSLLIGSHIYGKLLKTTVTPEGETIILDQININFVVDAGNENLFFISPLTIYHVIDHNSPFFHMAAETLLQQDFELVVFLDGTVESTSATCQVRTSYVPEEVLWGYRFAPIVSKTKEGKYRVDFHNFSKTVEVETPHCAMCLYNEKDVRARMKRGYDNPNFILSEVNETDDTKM
ROMK hit retest = human ROMK channel modulation, retest confirmation; shares compounds with ROMK primary; ROMK thallium flux, fluorescence ratio; active compounds read low; normalized thallium flux (F/F0 slope) at 10 µM; 3,000 compounds, 54% hits; AID 1917;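 active means Flux at 10 µM at least 3 SD below or above vehicle control mean in one or both replicates; inconclusive means no clear call, values can overlap the other calls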
* hit, by the source's call; i = inactive; ? = inconclusive; · = no result given. Hits are enriched below; roughly 1.9% of the tested compounds scored in any of these assays.

SMILES | b-catenin transl | MT stabilize HCS | ROMK primary | ROMK hit retest
Cc1ccc(C(=O)NC2CCc3ccccc3C2=O)cc1 (configuration not stated) | -1.0 | 3.1 | -0.259 | ·
Cc1ccc(OCCOc2ccc(Br)cc2)c([N+](=O)[O-])n1 | 0.3 | 1.5 | -0.534 | ·
CC(=O)C(Cl)C(=O)Nc1ccccc1 (configuration not stated) | 0.4 | 4.6 | -5.38* | 0.046*
CC(C)C(NC(=O)c1ccc2c(c1)OCO2)C(=O)N/N=C/c1cccs1 (configuration not stated) | 4.1 | 3.8 | -0.726 | ·
CCCn1c(=S)[nH]c2ccccc2c1=O | -0.1 | 4.2 | 1.7 | ·
COc1cccc(C(=O)Nc2cnn(C(C)C)c2)c1 | 1.7 | 5.9 | 0.0182 | ·
CC1CN(C(=O)c2ccccc2)c2ccccc2NC1=O (configuration not stated) | · | 1.9 | -1.45* | 0.0781
N#Cc1sc2nc(-c3cccs3)cc(-c3ccccc3)c2c1N | · | i | · | ·
O=[N+]([O-])c1cccc(/C=C/c2nc3ccc([N+](=O)[O-])cc3[nH]2)c1 | -3.4 | 1.5 | -5.21* | 0.0419*
NC(=O)N/N=C/c1ccccc1OC(=O)c1ccccc1Br | -0.2 | 3.0 | -3.16* | 0.0523*
Cc1cc(=O)[nH]c(SCc2nnc(-c3ccccc3)o2)n1 | -3.5 | 1.0 | 1.51 | ·
CCOC(=O)c1c(C)n(-c2ccc(C)cc2)c2ccc(OCC(O)CNCCCO)cc12 (configuration not stated) | 5.3 | 3.3 | -3.63* | 0.0526*
CCCC1=NN2C(=N)/C(=C\c3ccc(SCc4ccco4)o3)C(=O)N=C2S1 | · | 3.3 | -3.02* | 0.0533*
CCOc1ccc(-c2[nH]ncc2-c2ccc(OC)c(OC)c2)c(O)c1 | 4.0 | 59.5 | 3.67* | 0.0987*
CC(C)CNC(=O)C1CCCN(C(=O)NCc2ccccc2)C1 (configuration not stated) | 0.6 | 2.3 | -0.421 | ·
Cc1cc(C(=O)CN2C(=O)NC3(CCCc4ccccc43)C2=O)c(C)n1Cc1ccco1 (configuration not stated) | -0.5 | 1.5 | 0.943 | ·
N#CCCN(C(=O)COC(=O)C1CCN(S(=O)(=O)c2cccs2)CC1)c1ccccc1 | -0.6 | 0.8 | -0.895 | ·
O=C(O)c1ccc(N2C(=O)c3ccc(C(=O)c4cccc([N+](=O)[O-])c4)cc3C2=O)cc1 | -0.1 | 4.3 | 2.22* | 0.0878
COc1ccc(-c2nnc3ccc(SCC(=O)NCC4CCCO4)nn23)cc1 (configuration not stated) | -2.8 | 4.2 | -6.07* | 0.0702
COc1cc(C(=O)NC(=S)Nc2cccc(-c3cc4ccccc4oc3=O)c2)cc(OC)c1OC | 4.2 | 1.5 | · | ·
COc1cc(C)c(Cl)c(C)c1S(=O)(=O)NC1CC(C)(C)NC(C)(C)C1 | 1.0 | 3.9 | -2.63* | 0.0534*
CC(=O)NC(=S)Nc1ccc(S(=O)(=O)N(C)Cc2ccccc2)cc1 | 0.6 | 1.3 | 0.238 | ·
COc1ccccc1-c1cnnc(N/N=C/c2ccc(-c3cccc(Br)c3)o2)n1 | 3.1 | 3.8 | -0.842 | ·
Cc1nc(SCC(=O)Nc2cc(Cl)ccc2[N+](=O)[O-])nc(C)c1C | 0.2 | 2.3 | · | ·
C=CCCc1ccc(C#N)c(SCc2c(C(=O)OCC)c3cc(OC(C)=O)c(Br)cc3n2C)n1 | -2.8 | 3.6 | · | ·
SMILES | b-catenin transl | MT stabilize HCS | ROMK primary | ROMK hit retest
O=[N+]([O-])c1ccccc1/C=C/C=N/Nc1ccc(S(=O)(=O)Nc2ccc(Cl)cc2)cc1[N+](=O)[O-] | 9.1 | 2.7 | 0.106 | ·
CN(C)/C=C(\C#N)c1nc2ccccc2[nH]1 | · | 2.2 | -1.25 | ·
Cc1ccccc1C(=O)NNC(=S)NC(=O)COc1ccccc1 | -6.9 | 2.5 | 1.82 | ·
OC1(c2ccc(Cl)c(Cl)c2)C[n+]2ccccc2N1Cc1ccccc1 (configuration not stated) | 0.3 | · | -4.02* | 0.0584*
COc1ccc(-c2nc3ccccc3nc2-c2ccccc2)cc1 | -0.8 | 4.5 | -1.55 | ·
COC(=O)CSc1nc2ccccn2c(=O)c1C=O | -2.5 | 1.1 | 1.81 | ·
CCC(C)C(=O)Nc1nccs1 (configuration not stated) | -0.4 | 3.3 | · | ·
CCOC(=O)CC1COCCN1Cc1cn[nH]c1-c1cc(OC)c(OC)c(OC)c1 (configuration not stated) | 0.1 | · | · | ·
CNS(=O)(=O)c1cc(OC)c(OC)cc1CC(=O)OC | -0.9 | 3.2 | 1.13 | ·
Cc1ccc(-c2noc(CN3C(C)CCCC3C)n2)cc1 (configuration not stated) | -1.0 | 8.3 | · | ·
COc1ccc(Cn2nnnc2C(c2ccccc2)N2CCN(C3CCCC3)CC2)cc1 (configuration not stated) | 4.0 | 3.3 | · | ·
CC1=NN(c2nc(-c3ccc(C)cc3)cs2)C(=O)C1N=Nc1ccc(C(N)=O)cc1 (configuration not stated) | 1.5 | 4.3 | 0.1 | 0.0768
CCN1C(=O)c2cccc3c(S(=O)(=O)Nc4ccncc4)ccc1c23 | -2.6 | 1.7 | 2.3* | 0.0764
CC1(C)Oc2ccc(C#N)cc2[C@@H](N2CCCC2=O)[C@@H]1O | 0.4 | 3.8 | · | ·
COc1cccc(-n2nc(C(C)=O)c(C#N)c2-c2ccco2)c1 | 0.8 | 1.8 | 0.888 | ·
COc1ccc(-c2cc(-c3cccnc3)c(C#N)c(N)n2)cc1 | 0.7 | · | 1.68 | ·
Cc1[nH]c(C(=O)N/N=C/c2ccc(C(=O)O)cc2)c(C)c1C(=O)N/N=C/c1ccc(C(=O)O)cc1 | -0.8 | 3.2 | · | ·
COCC(=O)Nc1sc2c(c1C(=O)OC)C(C(=O)OC)CC2 (configuration not stated) | · | 2.1 | · | 0.0812
O=C(N/N=C/C(Br)=C/c1ccccc1)c1ccncc1 | -4.4 | · | · | ·
O=C(NCc1ccco1)/C(=C\c1cccs1)NC(=O)c1ccco1 | -0.1 | 2.5 | -1.55 | ·
CC1C(=O)OC(c2ccc(Br)cc2)C(C)(C)C1=O (configuration not stated) | -0.5 | · | · | ·
COc1cc(F)ccc1S(=O)(=O)N1CCN(C23CC4CC(CC(C4)C2)C3)CC1 | · | 3.1 | -2.76* | 0.0643*
COC(=O)c1cccc(NC(=S)NCc2ccc(F)cc2)c1 | -2.1 | 1.9 | -1.62 | ·
Cc1cc([N+](=O)[O-])cc2c1NC(=O)C2(O)N1CCOCC1 (configuration not stated) | -1.2 | 2.7 | -0.564 | ·
Cc1csc2c(N3CCN(C(=S)Nc4ccc(F)cc4F)CC3)ncnc12 | 1.1 | · | -3.3* | 0.0609*
SMILES | b-catenin transl | MT stabilize HCS | ROMK primary | ROMK hit retest
CCN(CC)c1ccc(NC(=O)c2cc(Cl)ccc2OC)cc1 | · | 1.7 | 1.26 | ·
O=C(COc1ccc(Nc2ccccc2)cc1)OCC(=O)N1CCCCC1 | -1.9 | · | · | ·
COc1ccc(Cn2c(C3CCCCC3)nc3c(c(=O)c4ccccc4n3C)c2=O)cc1 | 0.6 | · | · | ·
O=C(CSc1nnnn1C1CC2CCC1C2)Nc1ccnc2ccccc12 (configuration not stated) | 3.4 | 6.8 | · | ?
COc1ccc(-c2cc(C(F)(F)F)nc(S(C)(=O)=O)n2)cc1 | · | 2.5 | -4.23* | 0.0552*
COc1ccc(-c2c(NC(=O)c3ccco3)n(C)c3ccccc3c2=O)cc1 | 1.5 | 1.6 | 3.75* | 0.0793
CCOC(=O)c1c(C)oc2ccc(NS(=O)(=O)c3ccc4c5c(cccc35)C(=O)N4)cc12 | -1.8 | 6.2 | -2.96* | 0.0838
O=C(COC(=O)CNC(=O)c1ccccc1)Nc1ccc(F)c([N+](=O)[O-])c1 | -3.0 | 4.4 | -0.0271 | ·

From PubChem BioAssay
